Test results reported in PMC9087257 (The Journal of International Medical Research, 2022).

Legend:
NCI-H460 cells [1] = test: MTT cell viability assay, NCI-H460; type: cell-based; conditions: Homo sapiens, NCI-H460, read-out: IC50 against NCI-H460 cells
Procedure, shortened: (§1)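 MTT viability: cells grown in RPMI-1640 with 10% FBS and penicillin-streptomycin, seeded in 24-well plates and held 24 h at 37°C, 5% CO2. Test compound added over a range of concentrations: 48 h for the cancer-line panel; three treatment durations for NCI-H460, NCI-H3122, HCC-44 and BEAS2B. MTT added for 2 h at 37°C, formazan dissolved in DMSO with 30 min shaking, absorbance read. Mean ± SEM.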

NCI-H3122 cells = test: MTT cell viability assay, NCI-H3122; type: cell-based; conditions: Homo sapiens, NCI-H3122, read-out: IC50 against NCI-H3122 cells
Procedure, shortened: as §1

HCC-44 cells = test: MTT cell viability assay, HCC-44; type: cell-based; conditions: for antiproliferative efficacy against HCC-44 cells: 48 h, MTT
Procedure, shortened: as §1

[2] = MTT cytotoxicity against normal cells BEAS2B; type: cell-based; conditions: human, BEAS2B cells (normal human epithelium cells)
Procedure, shortened: as §1

[3] = tested on: TE-11, SK-BR-3, HO-8910, QGY-7701, SHG-44, HCC-44, COLO-320, SH-SY5Y and SW579 cells; test: MTT cell viability, panel of nine cancer cell lines; type: cell-based; conditions: 48 h
c-Met kinase = c-Met kinase (Homo sapiens, UniProt P08581); test: ELISA kinase assay, c-Met; type: biochemical
ALK = ALK (Homo sapiens, UniProt Q9UM73); test: ELISA kinase assay, ALK; type: biochemical
Sequence of ALK (Q9UM73 19-1620): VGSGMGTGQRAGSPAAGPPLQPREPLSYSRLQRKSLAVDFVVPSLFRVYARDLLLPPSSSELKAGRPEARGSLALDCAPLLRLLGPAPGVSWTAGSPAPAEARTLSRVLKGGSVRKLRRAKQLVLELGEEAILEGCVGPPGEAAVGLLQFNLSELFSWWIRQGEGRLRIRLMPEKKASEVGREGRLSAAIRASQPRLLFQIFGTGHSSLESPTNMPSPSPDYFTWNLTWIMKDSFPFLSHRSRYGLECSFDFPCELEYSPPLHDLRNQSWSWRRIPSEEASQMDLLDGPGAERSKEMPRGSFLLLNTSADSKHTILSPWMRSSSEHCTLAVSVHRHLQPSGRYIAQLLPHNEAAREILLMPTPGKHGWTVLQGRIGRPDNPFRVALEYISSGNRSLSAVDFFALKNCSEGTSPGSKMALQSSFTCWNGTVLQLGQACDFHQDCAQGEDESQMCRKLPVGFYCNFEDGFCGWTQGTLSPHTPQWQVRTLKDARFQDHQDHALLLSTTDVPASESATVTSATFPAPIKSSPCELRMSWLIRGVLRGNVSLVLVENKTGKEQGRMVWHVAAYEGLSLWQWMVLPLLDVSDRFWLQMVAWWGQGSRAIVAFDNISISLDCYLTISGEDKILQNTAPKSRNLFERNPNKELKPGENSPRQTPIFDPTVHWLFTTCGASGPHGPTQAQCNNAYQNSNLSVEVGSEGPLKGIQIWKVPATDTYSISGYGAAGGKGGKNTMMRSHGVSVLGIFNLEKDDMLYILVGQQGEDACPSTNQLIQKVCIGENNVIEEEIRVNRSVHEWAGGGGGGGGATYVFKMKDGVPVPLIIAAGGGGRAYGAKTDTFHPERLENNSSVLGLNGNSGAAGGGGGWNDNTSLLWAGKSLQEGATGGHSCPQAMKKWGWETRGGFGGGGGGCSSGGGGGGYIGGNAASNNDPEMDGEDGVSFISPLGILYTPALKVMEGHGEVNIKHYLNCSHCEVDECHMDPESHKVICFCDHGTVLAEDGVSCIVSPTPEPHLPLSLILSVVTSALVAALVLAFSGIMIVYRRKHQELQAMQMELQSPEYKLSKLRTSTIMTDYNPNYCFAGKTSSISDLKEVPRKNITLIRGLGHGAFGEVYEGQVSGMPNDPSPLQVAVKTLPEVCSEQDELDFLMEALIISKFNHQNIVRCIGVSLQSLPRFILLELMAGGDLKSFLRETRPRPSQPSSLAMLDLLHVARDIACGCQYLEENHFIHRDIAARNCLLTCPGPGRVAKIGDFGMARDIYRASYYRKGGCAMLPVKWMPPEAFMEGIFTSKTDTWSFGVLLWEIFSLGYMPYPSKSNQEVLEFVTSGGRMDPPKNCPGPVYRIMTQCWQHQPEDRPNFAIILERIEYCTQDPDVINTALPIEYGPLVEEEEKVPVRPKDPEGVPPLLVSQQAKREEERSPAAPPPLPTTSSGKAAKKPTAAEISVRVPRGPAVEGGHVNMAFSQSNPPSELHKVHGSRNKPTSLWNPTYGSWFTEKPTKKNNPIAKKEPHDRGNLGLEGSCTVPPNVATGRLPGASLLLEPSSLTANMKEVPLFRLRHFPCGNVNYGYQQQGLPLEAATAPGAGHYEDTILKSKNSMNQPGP
Procedure, shortened: (§2)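 Tyrosine kinase ELISA: ATP in kinase reaction buffer, then test compound diluted in DMSO (DMSO as negative control). Reaction started by adding purified kinase and incubated 1 h at 37°C. Plate washed three times with 1 mM PBS (pH 7.5), then HRP-conjugated goat anti-mouse IgG added for 30 min at 37°C. Washed again and read by spectrophotometer.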

FGFR1 = FGFR1 (Homo sapiens, UniProt P11362); test: ELISA kinase assay, FGFR1; type: biochemical
Sequence of FGFR1 (P11362 22-822): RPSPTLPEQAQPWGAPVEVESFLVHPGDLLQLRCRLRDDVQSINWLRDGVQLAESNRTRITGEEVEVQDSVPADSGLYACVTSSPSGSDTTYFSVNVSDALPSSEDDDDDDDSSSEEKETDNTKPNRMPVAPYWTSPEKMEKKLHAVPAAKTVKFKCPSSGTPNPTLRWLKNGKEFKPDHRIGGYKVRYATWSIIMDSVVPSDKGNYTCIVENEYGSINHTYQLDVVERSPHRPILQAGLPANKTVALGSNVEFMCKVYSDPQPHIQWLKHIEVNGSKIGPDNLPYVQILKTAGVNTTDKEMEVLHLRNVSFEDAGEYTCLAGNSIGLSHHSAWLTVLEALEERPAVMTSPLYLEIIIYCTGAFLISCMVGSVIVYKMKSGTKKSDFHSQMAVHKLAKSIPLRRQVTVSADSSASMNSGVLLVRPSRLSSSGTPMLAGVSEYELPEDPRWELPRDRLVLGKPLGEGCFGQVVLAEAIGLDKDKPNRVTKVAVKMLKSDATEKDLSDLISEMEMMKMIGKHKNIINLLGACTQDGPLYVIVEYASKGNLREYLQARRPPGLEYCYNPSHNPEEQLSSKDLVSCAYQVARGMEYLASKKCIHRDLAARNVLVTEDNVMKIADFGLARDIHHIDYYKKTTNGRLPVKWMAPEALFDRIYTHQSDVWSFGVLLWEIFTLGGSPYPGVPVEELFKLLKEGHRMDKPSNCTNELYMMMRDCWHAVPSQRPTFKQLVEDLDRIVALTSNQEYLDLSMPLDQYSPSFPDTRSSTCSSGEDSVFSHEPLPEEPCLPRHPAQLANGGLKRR
Procedure, shortened: as §2

EGFR = EGFR (Homo sapiens, UniProt P00533); test: ELISA kinase assay, EGFR; type: biochemical
Procedure, shortened: as §2

TRKA = TRKA (Homo sapiens, UniProt P04629); test: ELISA kinase assay, TRKA; type: biochemical
Sequence of TRKA (P04629 33-796): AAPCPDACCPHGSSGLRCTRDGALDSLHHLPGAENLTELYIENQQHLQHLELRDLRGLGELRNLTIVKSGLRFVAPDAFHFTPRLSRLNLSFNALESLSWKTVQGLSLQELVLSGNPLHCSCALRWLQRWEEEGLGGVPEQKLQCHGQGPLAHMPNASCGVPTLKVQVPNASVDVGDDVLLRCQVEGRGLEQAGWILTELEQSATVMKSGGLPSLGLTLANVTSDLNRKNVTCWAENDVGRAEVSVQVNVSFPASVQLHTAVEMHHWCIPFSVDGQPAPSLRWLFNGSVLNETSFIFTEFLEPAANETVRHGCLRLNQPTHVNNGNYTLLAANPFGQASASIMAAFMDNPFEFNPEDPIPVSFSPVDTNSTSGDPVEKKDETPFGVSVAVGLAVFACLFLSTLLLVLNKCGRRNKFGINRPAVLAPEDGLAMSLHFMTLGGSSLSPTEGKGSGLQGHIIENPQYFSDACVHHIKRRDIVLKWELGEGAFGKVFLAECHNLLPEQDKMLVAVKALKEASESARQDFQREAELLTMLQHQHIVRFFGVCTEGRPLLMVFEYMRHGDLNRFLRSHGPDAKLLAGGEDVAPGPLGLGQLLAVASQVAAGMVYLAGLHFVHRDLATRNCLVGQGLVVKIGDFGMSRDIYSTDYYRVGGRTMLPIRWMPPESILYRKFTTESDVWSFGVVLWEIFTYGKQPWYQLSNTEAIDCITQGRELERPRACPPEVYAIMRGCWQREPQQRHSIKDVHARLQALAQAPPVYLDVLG
Procedure, shortened: as §2

PDGFRα = PDGFRα (Homo sapiens, UniProt P16234); test: ELISA kinase assay, PDGFRα; type: biochemical
Sequence of PDGFRα (P16234 24-1089): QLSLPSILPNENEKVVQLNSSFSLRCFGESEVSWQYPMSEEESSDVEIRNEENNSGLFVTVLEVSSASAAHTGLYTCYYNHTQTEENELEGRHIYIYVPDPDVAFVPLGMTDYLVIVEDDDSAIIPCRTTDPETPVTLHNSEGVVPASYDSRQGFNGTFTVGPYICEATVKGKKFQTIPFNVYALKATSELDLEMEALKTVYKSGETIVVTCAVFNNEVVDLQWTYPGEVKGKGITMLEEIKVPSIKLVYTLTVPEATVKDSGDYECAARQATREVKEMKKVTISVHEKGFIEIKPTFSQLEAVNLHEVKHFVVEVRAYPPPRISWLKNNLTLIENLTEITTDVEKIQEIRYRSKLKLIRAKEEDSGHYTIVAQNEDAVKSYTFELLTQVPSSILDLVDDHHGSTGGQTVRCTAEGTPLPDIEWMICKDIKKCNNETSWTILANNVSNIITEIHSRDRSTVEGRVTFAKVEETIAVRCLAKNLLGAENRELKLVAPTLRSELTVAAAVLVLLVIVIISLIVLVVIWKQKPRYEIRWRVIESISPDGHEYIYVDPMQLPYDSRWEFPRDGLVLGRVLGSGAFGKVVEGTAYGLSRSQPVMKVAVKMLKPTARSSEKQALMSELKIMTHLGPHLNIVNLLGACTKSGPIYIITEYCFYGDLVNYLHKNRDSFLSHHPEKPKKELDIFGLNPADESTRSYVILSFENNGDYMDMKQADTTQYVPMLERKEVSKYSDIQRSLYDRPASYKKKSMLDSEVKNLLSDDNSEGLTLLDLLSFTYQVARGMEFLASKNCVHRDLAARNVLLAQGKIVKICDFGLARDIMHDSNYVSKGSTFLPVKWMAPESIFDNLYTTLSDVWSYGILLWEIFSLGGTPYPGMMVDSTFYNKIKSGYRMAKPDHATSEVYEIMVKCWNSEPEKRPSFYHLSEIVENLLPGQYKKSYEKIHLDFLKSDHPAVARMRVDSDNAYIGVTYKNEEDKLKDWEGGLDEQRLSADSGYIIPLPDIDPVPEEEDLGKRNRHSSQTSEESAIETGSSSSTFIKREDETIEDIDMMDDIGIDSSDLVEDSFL
Procedure, shortened: as §2

NCI-H460 cells [4] = test: Wound healing assay; type: cell-based; conditions: 75 nM, 150 nM and 300 nM, 48 h
NCI-H460 cells [5] = test: Transwell migration assay; type: cell-based; conditions: 48 h
Procedure, shortened: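 Transwell migration with NCI-H460 cells, at three test-compound concentrations. Cells seeded in the upper chamber in serum-free RPMI-1640; lower chamber held RPMI-1640 with 10% FBS. After 48 h at 37°C, 5% CO2, cells were fixed and haematoxylin-stained, and migrated cells were counted.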

E-cadherin = test: Western blotting, E-cadherin level; type: cell-based; conditions: NCI-H460 cells, 48 h, Western blot
Procedure, shortened: (§3)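 Western blot: NCI-H460 cells treated 48 h with three test-compound concentrations; 5 × 10^6 cells lysed in RIPA, run on SDS-PAGE and transferred to PVDF. Membranes blocked in 5% defatted milk. Anti-E-cadherin or anti-N-cadherin (1:10000) at 4°C for 12 h; anti-GAPDH (1:50000) 2 h at 25°C as internal control. ECL detection; bands quantified against the control group; mean ± SEM.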

N-cadherin = test: Western blotting, N-cadherin level; type: cell-based; conditions: NCI-H460 cells, 48 h, Western blot
Procedure, shortened: as §3

NCI-H460 xenograft = NCI-H460 xenograft study; type: in vivo, BALB/c nude mice
Procedure, shortened: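 BALB/c nude mice (4 weeks, 18–21 g) carried NCI-H460 xenografts and were housed at 26–28°C on a 13 h/11 h light cycle. At tumour volume 100 mm3, mice were randomised, 5 per group, to water vehicle or 50 mg/kg test compound intragastrically every 3 days for 16 days. Tumours were then excised and weighed; heart, liver, spleen, lung and kidney taken for H&E.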

IC50 (NCI-H460 cells [1]): 150 nM
IC50 (NCI-H3122 cells): 1170 nM
IC50 (HCC-44 cells; Homo sapiens, HCC44, read-out: IC50 against HCC-44 cells): 2060 nM
IC50 (c-Met kinase): 27.96 ± 0.14 nM
IC50 (ALK): > 1500 nM
IC50 (FGFR1): > 1500 nM
IC50 (EGFR): > 1500 nM
IC50 (TRKA): > 1500 nM
IC50 (PDGFRα): > 1500 nM
Compound: O=C(/C=C/c1ccc(Br)cc1)c1ccc(OCCCSc2nncs2)cc1 [ZW97, (E)-1-(4-(3-((1,3,4-thiadiazol-2-yl)thio)propoxy)phenyl)-3-(4-bromophenyl)prop-2-en-1-one]
antiproliferative efficacy against HCC-44 cells (HCC-44 cells; 4 μM): approximately 65.7%
antiproliferative efficacy against HCC-44 cells (HCC-44 cells; 8 μM): ~88.3%
IC50 [2]: > 64 µM
antiproliferative activity in nine cancer cell lines [3]: antiproliferative activity against all nine cancer cell lines
wound healing (NCI-H460 cells [4]): inhibited the wound healing in a concentration dependent manner
cell migration (transwell) (NCI-H460 cells [5]): hindered NCI-H460 cell migration
level of E-cadherin (E-cadherin): upregulated
level of N-cadherin (N-cadherin): downregulated
subcutaneous tumour growth (NCI-H460 xenograft; 50 mg/kg intragastric for 16 days): suppressed NCI-H460 subcutaneous tumour growth
mouse body weight (NCI-H460 xenograft; 50 mg/kg intragastric for 16 days, compared with control): did not significantly decrease the mouse body weight
inhibitory rate (tumour weight) (NCI-H460 xenograft; day 16, 50 mg/kg intragastric once every 3 days, versus vehicle group): 61.58%
